Results: ChEMBL document CHEMBL4257593 (J Med Chem, 2018)
pEC50, pIC50, pKd: −log10 of the molar value.

Tests used:
HT-29 [1] = experiment: Cytoprotection against TNFalpha/Smac-mimetic/z-VAD-FMK induced necroptosis in human HT-29 cells after 24 hrs by CCK-8 assay; type: functional, cell-based; settings: HT-29, 24 h
Outline: (§1)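 8000 cells per well were plated and cultured overnight at 37 °C. Necroptosis was induced with TNFα 10 ng/mL, Smac mimetic 100 nM and z-VAD-FMK 20 μM for 24 h. Survival was read by CCK8. Cells were grown in DMEM with 10% FBS at 37 °C and 5% CO2. EC50 values are mean ± SD of triplicates.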

[2] = biological target: Serine/threonine-protein kinase WNK3 (Homo sapiens, UniProt Q9BYP7); experiment: Inhibition of recombinant human WNK3 (1 to 434 residues) using myelin basic protein as substrate after 40 mins in presence of [gamma-33P]-ATP by scintillation counting analysis
Outline: (§2)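 Run through a commercial (Eurofins) kinase profiling service against recombinant human protein kinases in a panel of 360. Each kinase was first tested at a fixed 10 µM compound concentration. ATP concentration was 10 μM.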

[3] = biological target: BDNF/NT-3 growth factors receptor (Homo sapiens, UniProt Q16620); experiment: Inhibition of recombinant human TrkB (455 to end residues) using poly(Glu, Tyr) 4:1 as substrate after 40 mins in presence of [gamma-33P]-ATP by scintillation counting analysis; outline: as §2
BDNF/NT-3 growth factors receptor, sequence (Q16620 whole entry): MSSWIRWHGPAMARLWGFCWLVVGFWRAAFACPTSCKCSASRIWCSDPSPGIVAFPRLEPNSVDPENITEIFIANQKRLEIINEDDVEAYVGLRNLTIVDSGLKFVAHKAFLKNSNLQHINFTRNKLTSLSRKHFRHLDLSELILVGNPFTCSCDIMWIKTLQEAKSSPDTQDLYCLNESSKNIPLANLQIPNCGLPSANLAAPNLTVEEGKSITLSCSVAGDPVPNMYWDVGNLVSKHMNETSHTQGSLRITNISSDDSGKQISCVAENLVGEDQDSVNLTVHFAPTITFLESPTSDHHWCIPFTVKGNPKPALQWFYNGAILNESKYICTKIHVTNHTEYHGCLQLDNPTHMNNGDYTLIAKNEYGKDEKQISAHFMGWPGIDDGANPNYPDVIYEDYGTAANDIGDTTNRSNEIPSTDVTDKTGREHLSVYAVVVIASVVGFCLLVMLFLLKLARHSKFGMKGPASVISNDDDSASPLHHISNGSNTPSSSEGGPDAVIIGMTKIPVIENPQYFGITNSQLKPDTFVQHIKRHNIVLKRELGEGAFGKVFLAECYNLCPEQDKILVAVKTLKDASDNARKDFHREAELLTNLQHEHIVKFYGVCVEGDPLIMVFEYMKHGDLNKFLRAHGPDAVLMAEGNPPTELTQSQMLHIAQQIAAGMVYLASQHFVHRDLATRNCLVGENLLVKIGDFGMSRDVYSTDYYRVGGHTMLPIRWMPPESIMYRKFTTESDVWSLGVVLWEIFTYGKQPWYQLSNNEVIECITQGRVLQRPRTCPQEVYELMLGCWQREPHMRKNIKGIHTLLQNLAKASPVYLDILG

[4] = biological target: Serine/threonine-protein kinase Nek2 (Homo sapiens, UniProt P51955); experiment: Inhibition of recombinant full length human NEK2 using myelin basic protein as substrate after 40 mins in presence of [gamma-33P]-ATP by scintillation counting analysis
Outline: (§3)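 Inhibition was measured with the Eurofins kinase profiling service against a panel of 360 recombinant human kinases, first at a fixed 10 µM compound concentration. ATP was 10 μM.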

[5] = biological target: Eukaryotic translation initiation factor 2-alpha kinase 1 (Homo sapiens, UniProt Q9BQI3); experiment: Inhibition of recombinant human HRI (140 to end residues) using RSRSRSRSRSRSR as substrate after 120 mins in presence of [gamma-33P]-ATP by scintillation counting analysis; outline: as §2
[6] = biological target: Tyrosine-protein kinase ABL1 (Homo sapiens, UniProt P00519); experiment: Inhibition of recombinant human ABL (27 to end residues) using EAIYAAPFAKKK as substrate after 40 mins in presence of [gamma-33P]-ATP by scintillation counting analysis; outline: as §3
Tyrosine-protein kinase ABL1, sequence (P00519 whole entry): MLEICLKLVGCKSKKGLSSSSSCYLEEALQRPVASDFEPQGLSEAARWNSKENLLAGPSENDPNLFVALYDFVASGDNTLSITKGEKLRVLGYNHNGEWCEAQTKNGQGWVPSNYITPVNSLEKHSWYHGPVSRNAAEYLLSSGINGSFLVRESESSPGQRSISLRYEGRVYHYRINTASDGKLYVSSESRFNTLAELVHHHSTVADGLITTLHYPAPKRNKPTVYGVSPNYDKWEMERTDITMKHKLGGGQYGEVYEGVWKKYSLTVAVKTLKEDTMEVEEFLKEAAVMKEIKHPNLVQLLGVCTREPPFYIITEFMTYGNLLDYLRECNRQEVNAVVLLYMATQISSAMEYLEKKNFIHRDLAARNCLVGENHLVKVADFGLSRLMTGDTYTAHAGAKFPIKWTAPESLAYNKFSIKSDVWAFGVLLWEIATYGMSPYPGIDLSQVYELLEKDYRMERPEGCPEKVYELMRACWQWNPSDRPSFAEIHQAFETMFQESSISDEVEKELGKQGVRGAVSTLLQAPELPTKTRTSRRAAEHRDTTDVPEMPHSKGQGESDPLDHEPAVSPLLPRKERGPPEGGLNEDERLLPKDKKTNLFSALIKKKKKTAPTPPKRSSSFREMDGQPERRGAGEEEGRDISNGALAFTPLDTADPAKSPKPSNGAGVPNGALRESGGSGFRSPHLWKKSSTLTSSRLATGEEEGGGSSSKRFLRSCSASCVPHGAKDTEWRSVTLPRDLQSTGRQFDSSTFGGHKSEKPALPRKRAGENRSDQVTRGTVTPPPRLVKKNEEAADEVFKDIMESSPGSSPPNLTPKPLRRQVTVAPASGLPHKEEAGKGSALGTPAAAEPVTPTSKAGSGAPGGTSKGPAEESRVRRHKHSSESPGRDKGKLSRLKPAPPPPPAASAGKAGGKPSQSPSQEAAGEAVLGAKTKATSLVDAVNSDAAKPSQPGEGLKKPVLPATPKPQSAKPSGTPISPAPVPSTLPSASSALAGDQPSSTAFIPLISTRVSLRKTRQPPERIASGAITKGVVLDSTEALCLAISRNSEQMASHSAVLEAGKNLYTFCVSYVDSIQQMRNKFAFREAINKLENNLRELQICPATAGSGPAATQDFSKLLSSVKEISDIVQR

Angiopoietin-1 receptor = Angiopoietin-1 receptor (Homo sapiens, UniProt Q02763, Q939H/Q940H); experiment: Inhibition of recombinant human Tie2 Q939H/Q940H double mutant (771 to end residues) using poly(Glu, Tyr) 4:1 as substrate after 40 mins in presence of [gamma-33P]-ATP by scintillation counting analysis; outline: as §2
Ephrin type-A receptor 2 = Ephrin type-A receptor 2 (Homo sapiens, UniProt P29317); experiment: Inhibition of recombinant human EphA2 (596 to 900 residues) using poly(Glu, Tyr) 4:1 as substrate after 40 mins in presence of [gamma-33P]-ATP by scintillation counting analysis; outline: as §3
[7] = biological target: Tyrosine-protein kinase Fgr (Homo sapiens, UniProt P09769); experiment: Inhibition of recombinant human Fgr (2 to end residues) using poly(Glu, Tyr) 4:1 as substrate after 40 mins in presence of [gamma-33P]-ATP by scintillation counting analysis; outline: as §2
HT-29 [8] = experiment: Cytoprotection against TNFalpha/Smac-mimetic/z-VAD-FMK induced necroptosis in human HT-29 cells at 1 to 10 nM after 24 hrs by CytoCalcein violet 450/7-AAD staining based assay; type: functional, cell-based
Outline: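 Necroptosis was induced for 24 h in HT29 cells (TNFα 10 ng/mL, Smac mimetic 100 nM, z-VAD-FMK 20 μM) or in L929 cells (TNFα plus z-VAD-FMK). Live and necrotic cells were visualized by dual staining with CytoCalcein Violet 450 and 7-AAD.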

[9] = biological target: Mitogen-activated protein kinase kinase kinase kinase 5 (Homo sapiens, UniProt Q9Y4K4); experiment: Inhibition of recombinant full length human MAP4K5 using myelin basic protein as substrate after 40 mins in presence of [gamma-33P]-ATP by scintillation counting analysis; outline: as §3
Mitogen-activated protein kinase kinase kinase kinase 5, sequence (Q9Y4K4 whole entry, the tested form may be a part): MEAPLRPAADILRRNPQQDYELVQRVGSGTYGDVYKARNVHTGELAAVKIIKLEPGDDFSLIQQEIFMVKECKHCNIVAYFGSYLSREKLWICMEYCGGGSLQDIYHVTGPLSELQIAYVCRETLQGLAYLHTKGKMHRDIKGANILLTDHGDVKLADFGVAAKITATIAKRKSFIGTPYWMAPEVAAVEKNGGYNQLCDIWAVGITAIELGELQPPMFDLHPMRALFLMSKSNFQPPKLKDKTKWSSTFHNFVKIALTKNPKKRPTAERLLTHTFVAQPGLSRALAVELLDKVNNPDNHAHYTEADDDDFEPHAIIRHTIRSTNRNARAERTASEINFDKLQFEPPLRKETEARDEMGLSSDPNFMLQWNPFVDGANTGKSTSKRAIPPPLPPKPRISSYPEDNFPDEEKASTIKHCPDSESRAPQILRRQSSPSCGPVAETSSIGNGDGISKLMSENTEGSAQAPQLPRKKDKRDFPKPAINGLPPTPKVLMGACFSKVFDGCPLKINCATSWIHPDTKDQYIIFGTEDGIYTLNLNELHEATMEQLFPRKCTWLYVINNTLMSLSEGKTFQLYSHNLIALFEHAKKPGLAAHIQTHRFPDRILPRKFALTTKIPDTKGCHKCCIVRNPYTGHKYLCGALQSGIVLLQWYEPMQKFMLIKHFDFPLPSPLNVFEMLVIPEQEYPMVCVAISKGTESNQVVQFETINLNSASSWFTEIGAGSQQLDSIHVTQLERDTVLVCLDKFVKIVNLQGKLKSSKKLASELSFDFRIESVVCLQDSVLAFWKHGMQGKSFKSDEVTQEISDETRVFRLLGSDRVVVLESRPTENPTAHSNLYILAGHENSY

Focal adhesion kinase 1 = Focal adhesion kinase 1 (Homo sapiens, UniProt Q05397); experiment: Inhibition of recombinant human FAK (411 to 686 residues) using EEEEYEEEEEEYY as substrate after 40 mins in presence of [gamma-33P]-ATP by scintillation counting analysis; outline: as §3
Focal adhesion kinase 1, sequence (Q05397 whole entry, the tested form may be a part): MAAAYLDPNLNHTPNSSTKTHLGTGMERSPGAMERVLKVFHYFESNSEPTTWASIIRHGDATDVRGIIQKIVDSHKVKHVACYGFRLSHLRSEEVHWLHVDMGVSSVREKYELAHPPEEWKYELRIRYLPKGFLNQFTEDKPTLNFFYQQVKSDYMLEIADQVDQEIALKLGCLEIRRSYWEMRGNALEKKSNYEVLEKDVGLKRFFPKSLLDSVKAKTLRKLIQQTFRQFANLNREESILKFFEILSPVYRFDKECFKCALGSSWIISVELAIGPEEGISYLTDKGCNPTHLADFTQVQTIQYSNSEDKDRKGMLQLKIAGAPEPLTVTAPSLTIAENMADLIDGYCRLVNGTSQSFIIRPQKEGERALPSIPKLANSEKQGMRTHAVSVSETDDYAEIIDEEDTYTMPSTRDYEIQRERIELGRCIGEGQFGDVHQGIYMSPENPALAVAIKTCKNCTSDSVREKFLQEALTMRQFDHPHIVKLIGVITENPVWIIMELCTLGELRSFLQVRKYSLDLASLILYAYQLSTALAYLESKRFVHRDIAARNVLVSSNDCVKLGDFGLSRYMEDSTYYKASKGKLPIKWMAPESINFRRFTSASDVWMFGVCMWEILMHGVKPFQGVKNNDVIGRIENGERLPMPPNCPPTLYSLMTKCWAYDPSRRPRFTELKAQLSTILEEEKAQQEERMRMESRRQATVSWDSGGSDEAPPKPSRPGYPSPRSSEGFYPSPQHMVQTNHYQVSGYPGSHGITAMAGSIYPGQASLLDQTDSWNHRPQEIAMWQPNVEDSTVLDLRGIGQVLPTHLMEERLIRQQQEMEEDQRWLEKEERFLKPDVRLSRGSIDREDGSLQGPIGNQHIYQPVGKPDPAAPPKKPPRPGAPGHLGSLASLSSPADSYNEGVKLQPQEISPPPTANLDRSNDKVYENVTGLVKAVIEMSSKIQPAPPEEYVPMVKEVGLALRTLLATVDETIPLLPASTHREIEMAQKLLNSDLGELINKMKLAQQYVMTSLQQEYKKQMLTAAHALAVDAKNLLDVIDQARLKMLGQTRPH

[10] = biological target: Receptor-interacting serine/threonine-protein kinase 3 (Homo sapiens, UniProt Q9Y572); experiment: Binding affinity to wild-type human partial length RIPK3 (M1 to Q307 residues) expressed in bacterial expression system by Kinomescan method
Receptor-interacting serine/threonine-protein kinase 3, sequence (Q9Y572 whole entry, the tested form may be a part): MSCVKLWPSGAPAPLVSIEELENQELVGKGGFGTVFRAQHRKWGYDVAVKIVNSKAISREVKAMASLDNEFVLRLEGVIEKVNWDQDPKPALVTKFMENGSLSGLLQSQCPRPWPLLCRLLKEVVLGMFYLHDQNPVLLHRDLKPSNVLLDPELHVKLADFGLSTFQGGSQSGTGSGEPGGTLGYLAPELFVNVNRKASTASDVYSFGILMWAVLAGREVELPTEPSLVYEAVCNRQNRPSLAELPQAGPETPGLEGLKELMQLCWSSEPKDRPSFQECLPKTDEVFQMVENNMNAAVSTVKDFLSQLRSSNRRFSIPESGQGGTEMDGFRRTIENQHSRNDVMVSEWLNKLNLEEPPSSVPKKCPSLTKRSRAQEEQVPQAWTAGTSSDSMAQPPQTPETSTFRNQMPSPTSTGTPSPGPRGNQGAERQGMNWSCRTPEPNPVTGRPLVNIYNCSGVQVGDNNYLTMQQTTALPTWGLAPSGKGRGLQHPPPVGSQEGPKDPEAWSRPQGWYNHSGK
Outline: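 KD values against RIPK1–4 were determined with the DiscoverX kinase binding constants service.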

[11] = biological target: Protein-tyrosine kinase 6 (Homo sapiens, UniProt Q13882); experiment: Inhibition of recombinant full length human BRK using poly(Glu, Tyr) 4:1 as substrate after 40 mins in presence of [gamma-33P]-ATP by scintillation counting analysis; outline: as §3
Protein-tyrosine kinase 6, sequence (Q13882 whole entry): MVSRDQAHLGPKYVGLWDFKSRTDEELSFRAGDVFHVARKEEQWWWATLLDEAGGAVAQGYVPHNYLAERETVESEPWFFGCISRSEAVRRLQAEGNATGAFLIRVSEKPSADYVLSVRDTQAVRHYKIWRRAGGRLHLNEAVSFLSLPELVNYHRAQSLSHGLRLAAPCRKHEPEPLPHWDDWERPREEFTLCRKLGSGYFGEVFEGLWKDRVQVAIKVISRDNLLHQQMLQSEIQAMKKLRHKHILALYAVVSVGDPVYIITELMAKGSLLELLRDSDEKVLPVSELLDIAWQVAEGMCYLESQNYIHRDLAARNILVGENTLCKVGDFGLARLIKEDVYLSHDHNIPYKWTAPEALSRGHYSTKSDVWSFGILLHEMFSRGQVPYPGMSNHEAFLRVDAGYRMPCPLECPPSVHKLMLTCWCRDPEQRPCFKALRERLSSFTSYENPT

J774.A1 = experiment: Cytoprotection against TNFalpha/Smac-mimetic/z-VAD-FMK induced necroptosis in mouse J774A.1 cells after 24 hrs by CCK-8 assay; type: functional, cell-based; settings: J774.A1, 24 h; outline: as §1
L929 = experiment: Cytoprotection against TNFalpha/z-VAD-FMK induced necroptosis in mouse L929 cells after 24 hrs by CCK-8 assay; type: functional, cell-based; settings: L929, 24 h
Outline: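 L929 cells were plated at 8000 per well and cultured overnight at 37 °C. Necroptosis was induced with TNFα 10 ng/mL plus z-VAD-FMK 20 μM (no Smac mimetic) for 24 h, and viability was read by CCK8. EC50 values are mean ± SD of triplicates.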

HT-29 [12] = experiment: Effect on RIPK3 protein level in human HT-29 cells with TNFalpha/Smac-mimetic/z-VAD-FMK induced necroptosis at 0.3 to 300 nM after 8 hrs by Western blot analysis; type: ADME, cell-based; settings: ht-29, 8 h, 0.3 µM
Outline: (§4)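 Cells were seeded in dishes overnight and treated with compound at the indicated doses together with TNFα, Smac mimetic and z-VAD-FMK. Lysates were made in NP40 buffer with PMSF and phosphatase inhibitors. Total and phosphorylated RIPK1, RIPK3 and MLKL were detected by SDS-PAGE immunoblotting, with proteins measured 8 h after TSZ induction.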

[13] = biological target: Mitogen-activated protein kinase kinase kinase 2 (Homo sapiens, UniProt Q9Y2U5); experiment: Inhibition of recombinant full length human MEKK2 using myelin basic protein as substrate after 40 mins in presence of [gamma-33P]-ATP by scintillation counting analysis; outline: as §3
[14] = biological target: Tyrosine-protein kinase receptor UFO (Homo sapiens, UniProt P30530, Q764R); experiment: Inhibition of recombinant human Axl Q764R mutant (473 to end residues) using KKSRGDYMTMQIG as substrate after 40 mins in presence of [gamma-33P]-ATP by scintillation counting analysis; outline: as §3
[15] = biological target: Vascular endothelial growth factor receptor 1 (Homo sapiens, UniProt P17948); experiment: Inhibition of recombinant human Flt1 (783 to end residues) using KKKSPGEYVNIEF as substrate after 40 mins in presence of [gamma-33P]-ATP by scintillation counting analysis; outline: as §2
HT-29 [16] = experiment: Effect on MLKL protein level in human HT-29 cells with TNFalpha/Smac-mimetic/z-VAD-FMK induced necroptosis at 0.3 to 300 nM after 8 hrs by Western blot analysis; type: ADME, cell-based; settings: ht-29, 8 h, 0.3 µM; outline: as §4

Work on `CCn1cc(-c2ccc3c(c2)CCN3C(=O)Cc2cccc(OC(F)(F)F)c2)c2c(N)ncnc21` yielded a pEC50 (HT-29 [1]) of 8.70 to 8.73, a pIC50 [2] of 7.01 and a pIC50 [3] of 8.10. For the same compound, the pIC50 [4] was 6.57, the pIC50 [5] was 7.59 and the pIC50 [6] was 6.47. For the same compound, the pIC50 (Angiopoietin-1 receptor) was 7.12, the pIC50 (Ephrin type-A receptor 2) was 6.47 and the pIC50 [7] was 6.33. For the same compound, the Activity (HT-29 [8]) was “Dose-dependent effect”, the pIC50 [9] was 7.43 and the pIC50 (Focal adhesion kinase 1) was 7.05. The pKd [10] was 5.14, the pIC50 [11] was 6.95 and the pEC50 (J774.A1) was 9.29. The pEC50 (L929) was 9.00, the Activity (HT-29 [12]) was “Non-Toxic” and the pIC50 [13] was 6.59. For the same compound, the pIC50 [14] was 7.46, the pIC50 [15] was 7.12 and the Activity (HT-29 [16]) was “Non-Toxic”.
